Drawing on the RNAGym collection of RNA variant scans (doi:10.1126/science.aae0568), this text covers yeast fitness for 37 variants.

Sequences and labels used below:
B1: tRNA (parent)
chain: GUUCCGUUGGCGUAAUGGUAACGCGUCUCCCUCCUAAGGAGAAGACUGCGGGUUCGAGUCCCGUACGGAACG

Variants at the floor of the assay were thinned out. Bounds are passed on as bounds.

Variants of B1 are the subject of the data set. Nature of the data set: yeast fitness relative to wild type (ratio to wild type); higher = fitter; tRNA-Arg(CCU), competitive growth, 37 C, YPD. Put shortly: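 A pool of Saccharomyces cerevisiae strains, each with a tRNA-Arg(CCU) gene variant at the native genomic locus, was competed in YPD at 37°C for 24 hours across six parallel replicates. The variants had been chemically synthesised at a 3% per-site mutation rate over 69 sites, and gene amplicons before and after competition were read by 100-nucleotide paired-end sequencing. Darwinian fitness relative to wild type rested on changes in genotype frequencies. Genotypes required ≥ 100 starting reads, and estimates < 0.5 were set to 0.5.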
In the case of GUUGGGUUGGAGUAAUGGUAACGCGUCUCCCUCCUAAAGAGAAGACUGCGGGUUCGAGUCCCGUACAGAACG, the yeast fitness is at most 0.5. Next, GUUCCGUUGGGGUAAUGGUAAAGCGUCUCCAUCCUAAGGAGAAGACUGCGGGUUCGAGUCACGUACGGAACG: at most 0.5. Under GUUCCGUUGGCGUCAUGGUAACGAGUGUCCCUCCUAAGGAGAAGAGUGCGGGUUCGAGUCCCGUGCGGAACG stands at most 0.5. Next, GUUCCGUUGGCGUUAUGGUAACGCGUCUCCCUCGUAAGGAGAAGACUGCGGGUUCGAGUCGCGUACGGACCG: at most 0.5; GUUCCGUUGGCGUGAUGGUAACCCGUCUCCCUCCUAAGGAGAAGACUGCGGGUUUGAGUCUCGUUCGGAACG: 0.558; GUUCCGUUGGCGUAAUGGUAACGCGUCUCCCUCCUAAGGAGAAAACUGCGGGUUCGAGUCCCGGACGGAACG: 0.694. For GUUCCGUUGGCGUAAUGGUGACGCGUCUCCCUCCUACGGAGAAGACUGCGGGUUCGAGUCCCGUACGAAACG, the yeast fitness amounted to 0.515. Next, GUUCCGUUGGGGUAAUGGUAACGCGUCACCCUCCUAAGGAGAAGACUGCGGGUUCGAGUCCCGUACGAAACG: at most 0.5. As for GUUCCGUUGGCGUAAUGAUAACGCGUCUCCCUCUUAAGGAGAAGACUACGGGUUCGAGUCCCGUCCGGAACG, the yeast fitness was at most 0.5. Under GUUCCGUUGGCGUAAUGGUACCGCGUCUUCGUCCUAAGGAGAUGACUGCGGGUUCGAGUCCCGUUCGGAACG stands 0.593; under GUGCCGUUGGCGUAAUGGUAACGCGUCUCCUUCCUAAGGAGAAGACUGCGGGUUCGAGUCCCGUACGGAACG, 1; under GUUCCGUUGGGGUAAUGGUAACGCGUCUCCUUCCUAAGGAGAAGAGUGCGGGUUCGAGUCCCAUACGGAACG, at most 0.5.

Consider GUUCCGUUGGCGUAAUGGUAACGCGUCUCCCUCCUUAGGAGAAGACUGCGGGUUCGAGUCCCGUACGAAACG, for which the yeast fitness amounted to 0.642. Consider GUUCCGUUGGCGUAAUGGCAACGCGUCUCCAUCCUAAGGAGAAGACUGCGGGUUCGAGUCCCGUACGGAACG, for which the yeast fitness amounted to 0.768.

As to GUUCCGUUGGCGUAAUGGUAACGCGUCUCCCUCCUAGGGAGAAGACAGCGGGUUCGAGUACCGUACGGAACG, the yeast fitness is at most 0.5. Next, GUUCGGUUGGCGUAAUGGUAACGCGUCUCCCUCCUAAGGAGAAGACUGCGGGUCCGAGUCCCGUACGGAACG: 0.814; GUUCCGUUGGCGUAAUGGGAACGCGUCUACCUCCUAAGGAGAAGUCUGCGGGUUCGAGUCCCGUACGGAACG: at most 0.5; GUUCCGUUGGCGUAAUGGUAACGCGUCUCCCUCCUAAGGAGAAGACGGAGGGUUCGAGUCCCAUACGAAACG: at most 0.5.

For GUUCCGUUGGCGUAAUGGUAGCGCGUCUCCCUCCUAAGGAGAAGACUGGGGGUUCCAGUCCCGUACGGAACG, the yeast fitness was at most 0.5. Regarding GUUCCGUUGGCGUAAUCGUAACGCGUCUCCCUCCUAAGGAGAAGACUGCGGGUUCGAGUCCCGUACGGACCG, the yeast fitness was 0.751. Under GUUUCGUUGGCGUAGUGGUAACCCGUCUCCCUCCUAUGGAGAAGACUGCGGGUUCGAGUCACGUACGGAACG stands at most 0.5; under GUUCCCUUGGCGUAAUGGUAACGCGUCUCCCUCCUAAGGAGAAGACUGCGGGUUAGAGUCCCGUACGGAACG, 0.717. Under GUUCCGUCGGAGUAAUGGUAACGCGUCUCACUCCUAAGGAGAAGACUGCGGGUUCGAGUCCCGUACGGAACG stands at most 0.5; under GUUCCGCUGGCGUAAUGGUAACCCGUCUCCCUCCUAAGGAGAAGACUGCGGGUUCGAGUCCCGUACGGAACG, 0.671. As to GUUCCGUUGGCGUAACGGUAACGCCUCUCCCUCUUAAGGAGAAGACUGCGGGUUCGAGUCCCGGACGGAACG, the yeast fitness is 0.585.

Turning to GUUCCAUUGGCGUAAUGGUAACGCGUCUCCCUCCUAAGGAGAAGAAUGCGGGUUCGAGUCCCGUACGGAACG, the yeast fitness stood at 0.97.

As to GUUACGUUGGCGUAAUGGUAACGCGGCUCCCUCCUAAGGAGAAGACUGCGGGGUCGAGUCCCGUACGGAACG, the yeast fitness was at most 0.5. Under GUUCCGUUGGCGUAAUGGAAACGCGUCUCCCUCCUAAGGAGAAGAUUGCGGGUUCGCGUCCCGUACGGACCG stands at most 0.5.

With GUUCCGUUGGCGUAAUGGUAACGCGUCUCCCUCCUAAGGAGAAGACUGCGGGUUUGAGUCCUGUACGGAACG, the yeast fitness worked out at 0.708. Next, GUUCCGUUGGCGAAAUGGUAAAGCGUCUACCUCCUAAGGACAAGACUGCCGGUUCGAGUCCCGUACGGAACG: at most 0.5; GUUCCAUUGGCGUAAUGGUAACGCGUCUCCCUCCUACGGAGAAGACUGCGGGUUCGAGUCCCGUACGGAACG: 0.824; GUUCCGUUGGCGUAAUGGUAAUGCGUCUCCCUCCUAAGGAGAAGACUCCGGGUUCGAGUCCCGUACGGAACG: 0.863.

On to GUUCCGUUGGCGUGAUGGUAACGCGUCUCCCUCCUAAGGAGAAGACUGCGGGUUCGCGUCCUGUACGGAACG, for which the yeast fitness was at most 0.5.

In the case of GCCCCGUUGGCGUAAUGGUACCGAGUCUCCCUCCUAAGGAGAAGACUGCGGGUUCGAGUCCCGUCCGGAACG, the yeast fitness was at most 0.5. Under GUUCCGUUGGCGUAAUGGCAACGCGUCUUCCUCCUAAGGAGAAGACUGCGGGUUCGAGUCCCGUACGGAACG stands 0.948. Consider GUUCCGUUGGCGUAAUGGUACCGCGUAUCCCUUCUAAGGAGAAGACUGCGGGUUCGAGUCCCGUACGGAACG, for which the yeast fitness is 0.906.

With GUUCUGUUGGCGUGAUGGUAACGCGCCUCUCUCCUAAGGAGCAGACUGCGGGUUCGAGUCGCGUACGGAACG, the yeast fitness is at most 0.5.
